The list is not random: actives were taken first. Their share in the collection is about 2.3%.
TRPC4 act – opens the mouse TRPC4 cation channel; Q9QUQ5; AID 2237; 310,000 tested, 0.49% active; HEK293 TRPC4beta/mu-opioid, Fluo4 calcium fluorescence; hits give high values; B-score at 10 µM;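 active = B-score above 5 SD of library B-scores, and initial fluorescence ratio not above library mean plus 5 SD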;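 note: positive B-score marks a calcium rise read as TRPC4 activation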
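Material: TRPC4beta and mu-opioid receptor HEK293 stable cells | Incubation: 45 min room-temperature Fluo4 loading, 110 s read | Detection: Kinetic Fluo4 calcium fluorescence | Measure: Integrated baseline-normalised fluorescence ratio, converted to per-well B score | Benchmarks: Low control buffer alone, high control maximal DAMGO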
TRPC4 block – blocks the mouse TRPC4 cation channel | 300,000 tested, 0.39% active | HEK293 TRPC4beta/mu-opioid, DAMGO-evoked Fluo4 calcium flux; hits give low values | AID 2247 | Q9QUQ5 | B-score at 10 µM;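 active = B-score over 3 SD under the library average, no early fluorescence shift, positive overall ratio signal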
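Signal: kinetic Fluo4 fluorescence imaging of calcium influx. Material: stable TRPC4beta/mu-opioid receptor HEK293 cells. Probe or stimulus: DAMGO in two steps, submaximal then maximal.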
TRPC6 inh – blocks the mouse TRPC6 cation channel; Q61143; 310,000 tested, 1.1% active; HEK293-TRPC6, membrane potential dye, ACh-evoked depolarization; hits give low values; B-score at 10 µM;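 active = B-score under library mean minus 3 SD, initial fluorescence not abnormally high, positive integrated signal ratio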;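 note: B-score derived from integrated fluorescence ratio over the kinetic read; more negative B-score means stronger inhibition of depolarization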
Target sequence (Q61143 whole entry, looked up): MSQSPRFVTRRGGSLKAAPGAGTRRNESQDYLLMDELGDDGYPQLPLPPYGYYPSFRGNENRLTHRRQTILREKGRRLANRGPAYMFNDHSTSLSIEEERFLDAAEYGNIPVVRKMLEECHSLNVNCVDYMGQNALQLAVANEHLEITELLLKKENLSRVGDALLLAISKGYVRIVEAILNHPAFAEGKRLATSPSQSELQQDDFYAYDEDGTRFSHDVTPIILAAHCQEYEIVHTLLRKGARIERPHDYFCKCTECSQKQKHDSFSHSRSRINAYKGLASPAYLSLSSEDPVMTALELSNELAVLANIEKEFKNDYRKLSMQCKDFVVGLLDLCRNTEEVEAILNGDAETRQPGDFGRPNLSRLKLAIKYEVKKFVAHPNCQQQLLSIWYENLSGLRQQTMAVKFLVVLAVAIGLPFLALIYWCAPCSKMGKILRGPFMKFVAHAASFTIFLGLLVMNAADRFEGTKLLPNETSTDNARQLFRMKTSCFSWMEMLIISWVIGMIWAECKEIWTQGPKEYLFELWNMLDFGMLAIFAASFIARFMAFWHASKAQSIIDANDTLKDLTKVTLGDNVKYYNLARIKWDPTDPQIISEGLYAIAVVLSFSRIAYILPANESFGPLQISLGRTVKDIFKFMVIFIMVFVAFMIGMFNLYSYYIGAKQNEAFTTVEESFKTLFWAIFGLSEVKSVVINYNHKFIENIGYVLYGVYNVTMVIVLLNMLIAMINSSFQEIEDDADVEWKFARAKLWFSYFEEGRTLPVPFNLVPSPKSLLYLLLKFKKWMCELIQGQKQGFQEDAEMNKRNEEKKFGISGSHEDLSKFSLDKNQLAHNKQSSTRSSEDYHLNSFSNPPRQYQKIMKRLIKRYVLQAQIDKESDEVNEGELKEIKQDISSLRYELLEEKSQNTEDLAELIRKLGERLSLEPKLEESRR
TRPC4 PAM – TRPC4 (mouse) allosteric potentiation. HEK293 TRPC4beta/mu-opioid, DAMGO EC20, Fluo-4 Ca2+ flux; hits give high values. B-score at 10 µM. 310,000 tested, 0.42% active. AID 2227;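 active = B-score of calcium response area above 5 SD of library B-scores, with initial fluorescence ratio within 5 SD of library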;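 note: B-score of integrated fluorescence ratio over time as area under calcium response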
TRPC6 activator – mouse TRPC6 channel activation. 310,000 tested, 0.13% active. B-score at 10 µM. AID 2550. Q61143. HEK293-TRPC6 membrane potential dye fluorescence; hits give high values;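 active = B-score of the integrated fluorescence ratio above library mean plus 3 SD, and starting fluorescence ratio within library mean plus 5 SD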;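 note: higher score means more depolarization so channel activation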
TRPC4 sel inh 2 – second check of whether TRPC6 inhibitors also affect mouse TRPC4; HEK293 TRPC4/MOR, membrane potential dye fluorescence; channel activated by saturating DAMGO dose; 920 tested, 42% active; shares compounds with TRPC6 inh; inhibition, % at 10 µM;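 active = compounds whose fluorescence signal differed from control wells by over 3 SD, either direction, in both duplicate plates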
TRPC4 spec – mouse TRPC4 off-target activity of TRPC6 inhibitors; AID 2777; 920 tested, 61% active; activity change, negative = inhibition, % at 10 µM; shares compounds with TRPC6 inh; HEK293 TRPC4/mu-opioid, membrane potential fluorescence;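 active = rise or fall in signal beyond 3 SD of buffer-only wells in both replicate plates, either sign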;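 note: integrated kinetic ratio of fluorescence range over baseline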
HEK293 MPD ctr 2-1 – parental HEK293 nonspecific activity of TRPC6 inhibitors, second screen | parental HEK293 membrane potential dye fluorescence; maximal acetylcholine challenge after compound addition | signal change vs control, % at 10 µM | shares compounds with TRPC6 inh | 920 tested, 31% active;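 active = membrane potential signal moving either way by over 3 SD of the maximum-effect control, in both duplicate plates, meaning non-specific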
HEK293 MPD ctr-1 – checks TRPC6 inhibitor effects in parental HEK293 cells | shares compounds with TRPC6 inh | parental HEK293 membrane potential dye fluorescence | membrane potential signal change, % at 10 µM | 920 tested, 60% active | AID 2780;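 active = membrane potential signal shifting up or down by more than 3 SD of buffer-only wells, on both duplicate plates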
HEK293 MPD ctr-2 – checks TRPC6 modulator effects in parental HEK293 cells | shares compounds with TRPC6 inh | membrane potential dye fluorescence | membrane potential signal change, % at 10 µM | 2,400 tested, 51% active | AID 488924;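 active = membrane potential signal moves up or down beyond 5 SD from buffer-only wells, on both duplicate plates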
HEK293 MPD ctr 2-2 – second counter-screen for TRPC6 modulators: effect in parental HEK293 cells; shares compounds with TRPC6 inh; membrane potential dye fluorescence; after compound, maximal acetylcholine stimulation; inhibition, % at 10 µM; 2,400 tested, 14% active;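 active = membrane potential signal drops by more than 5 SD from the mean control signal, in both duplicate plates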;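 note: plate controls were acetylcholine ECmax control wells for no effect and buffer only wells for full effect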
TRPC4/MOR mod – mouse TRPC4 off-target activity of TRPC6 modulators; percent change from control (negative = decrease, positive = increase), % at 10 µM; shares compounds with TRPC6 inh; AID 488927; HEK293 TRPC4/mu-opioid, membrane potential fluorescence; 2,400 tested, 69% active;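 active = membrane potential signal moved up or down beyond 5 SD of buffer control wells, in both duplicate plates, actives on both sides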;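 note: plate controls were assay buffer wells for no effect and DAMGO maximal-effect wells for full effect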
TRPC4/MOR inh 2 – mouse TRPC4 off-target activity of TRPC6 modulators, second screen. inhibition, % at 10 µM. HEK293 TRPC4/mu-opioid, membrane potential dye fluorescence; stimulated with maximal-effect DAMGO. 2,400 tested, 55% active. shares compounds with TRPC6 inh;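 active = drop in membrane potential signal beyond 5 SD of the control wells in both duplicate plates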;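 note: TRPC4 counter screen for TRPC6 hits run under conditions tuned for TRPC6 not TRPC4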
TRPC6 inh conf – confirmation of mouse TRPC6 inhibitors; AID 488960; 3,300 tested, 43% active; HEK293-TRPC6, membrane potential dye, ACh-evoked depolarization; shares compounds with TRPC6 inh; inhibition, % at 10 µM;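 active = fluorescence ratio falls more than 5 SD below the full-stimulation control mean, in both duplicate runs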;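 note: integrated fluorescence ratio of peak minus minimum over baseline after agonist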
TRPC6 act confirm – mouse TRPC6 activator confirmation; shares compounds with TRPC6 inh; HEK293-TRPC6 membrane potential dye fluorescence, FDSS; activation, % at 10 µM; 2,800 tested, 11% active;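 active = ratio signal rise beyond 5 SD above unstimulated control wells' mean, seen in both duplicate runs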;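 note: plate controls were buffer EC0 wells for no effect and acetylcholine ECmax response for full effect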
* marks the source's active call; other numbers are inactive results.

What do the screens show for `Cc1ccc2c(c1)[C@@H]1CN(C)CC[C@@H]1N2C(=O)Nc1cccc(C(F)(F)F)c1`?
TRPC4 act: inactive; TRPC4 block: inactive; TRPC6 inh: -5.86*; TRPC4 PAM: inactive; TRPC6 activator: inactive; HEK293 MPD ctr-2: inactive; HEK293 MPD ctr 2-2: inactive; TRPC4/MOR mod: -14.5%*; TRPC4/MOR inh 2: 47.0%*; TRPC6 inh conf: inactive; TRPC6 act confirm: inactive

How did CN1CCN(c2cc(N3CCCCCC3)c(F)cc2[N+](=O)[O-])CC1 do in these assays?
TRPC4 act: inactive; TRPC4 block: inactive; TRPC6 inh: -6.02*; TRPC4 PAM: inactive; TRPC6 activator: inactive; HEK293 MPD ctr-2: -88.0%*; HEK293 MPD ctr 2-2: inactive; TRPC4/MOR mod: -23.5%*; TRPC4/MOR inh 2: 54.5%*; TRPC6 inh conf: 41.0%*; TRPC6 act confirm: inactive

What do the screens show for `C#CC[N+]1(C)[C@@H]2CC[C@H]1CC(OC(=O)C(CO)c1ccccc1)C2` (some centres not stated)?
TRPC4 act: inactive; TRPC4 block: inactive; TRPC6 inh: -10.6*; TRPC4 PAM: inactive; TRPC6 activator: inactive; TRPC4 sel inh 2: inactive; TRPC4 spec: inactive; HEK293 MPD ctr 2-1: -21.0%*; HEK293 MPD ctr-1: inactive; TRPC6 inh conf: 94.1%*; TRPC6 act confirm: inactive

How did COc1ccccc1CCNC(=O)CCC(=O)N1CC2C[C@@H](C1)Cn1c2cccc1=O do in these assays?
TRPC4 act: inactive; TRPC4 block: inactive; TRPC6 inh: inactive; TRPC4 PAM: inactive; TRPC6 activator: inactive

What do the screens show for `C/C=C1/CC(C)C(C)(O)C(=O)OCC2CCN3CCC(OC1=O)C23` (configuration not stated)?
TRPC4 act: inactive; TRPC4 block: inactive; TRPC6 inh: -6.21*; TRPC4 PAM: inactive; TRPC6 activator: inactive; HEK293 MPD ctr-2: inactive; HEK293 MPD ctr 2-2: 81.0%*; TRPC4/MOR mod: 18.5%*; TRPC4/MOR inh 2: inactive; TRPC6 inh conf: 78.5%*; TRPC6 act confirm: inactive

How did CN1CCN(c2c(F)cc([N+](=O)[O-])c(N)c2Br)CC1 do in these assays?
TRPC4 act: inactive; TRPC4 block: inactive; TRPC6 inh: inactive; TRPC4 PAM: inactive; TRPC6 activator: inactive

What do the screens show for `Cc1ncc(CN2CCCC(C(=O)c3sccc3C)C2)s1` (configuration not stated)?
TRPC4 act: inactive; TRPC4 block: inactive; TRPC6 inh: inactive; TRPC4 PAM: inactive; TRPC6 activator: inactive

Compound activity as filed in PubChem BioAssay.
